Data reported in ChEMBL document CHEMBL4041461, “Discovery of 6,7-dihydro-3H-pyrano[4,3-c]isoxazol-3-ones as a new class of pathogen specific anti-leptospiral agents” (Eur J Med Chem, 2017).
Values after ≈ are worked out from the molar mass of the structure shown. Active and inactive are the calls of the source. The calls are words filed in the database; no cut-off is given here.

Columns and labels:
[1] = system: Leptospira interrogans serovar Autumnalis; experiment: Antibacterial activity against Leptospira interrogans serovar Autumnalis N2 at 31.25 ug/mL after 2 hrs by micro dilution assay; format: functional
Summary of the method: (§1)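 Preliminary screen by broth microdilution against L. interrogans serovar Autumnalis strain N2, each compound at 500, 250, 125, 62.5 and 31.25 µg/mL. Growth at each concentration was scored as resistance (R) or inhibition (I), and the MIC was taken from these scores. Triplicates.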

[2] = Antibacterial activity against Leptospira interrogans serovar Bataviae Swart after 2 hrs by micro dilution assay; format: functional
[3] = (§2) Antibacterial activity against Leptospira interrogans serovar Semaranga after 2 hrs by micro dilution assay; format: functional
[4] = Antibacterial activity against Leptospira interrogans serovar Pyrogenes Salinem after 2 hrs by micro dilution assay; format: functional
[5] = Antibacterial activity against Leptospira interrogans serovar Javanica Poi after 2 hrs by micro dilution assay; format: functional
[6] = system: Leptospira interrogans serovar Autumnalis; experiment: Antibacterial activity against Leptospira interrogans serovar Autumnalis N2 at 125 ug/mL after 2 hrs by micro dilution assay; format: functional; summary of the method: as §1
[7] = Antibacterial activity against Leptospira interrogans serovar Pomona after 2 hrs by micro dilution assay; format: functional
[8] = Antibacterial activity against Leptospira interrogans serovar Grippotyphosa Moskva V after 2 hrs by micro dilution assay; format: functional
[9] = Antibacterial activity against Leptospira interrogans serovar Icterohaemorrhagiae RGA after 2 hrs by micro dilution assay; format: functional
[10] = system: Leptospira interrogans serovar Autumnalis; experiment: Antibacterial activity against Leptospira interrogans serovar Autumnalis N2 at 250 ug/mL after 2 hrs by micro dilution assay; format: functional; summary of the method: as §1
[11] = Antibacterial activity against Leptospira interrogans serovar Canicola Hond Utrecht IV after 2 hrs by micro dilution assay; format: functional
[12] = system: Leptospira interrogans serovar Autumnalis; experiment: Antibacterial activity against Leptospira interrogans serovar Autumnalis N2 at 62.5 ug/mL after 2 hrs by micro dilution assay; format: functional; summary of the method: as §1
[13] = Antibacterial activity against Leptospira interrogans serovar Ballum Mus 127 after 2 hrs by micro dilution assay; format: functional; details: Mus 127, 2 h
[14] = Antibacterial activity against Leptospira interrogans serovar Hebdomadis after 2 hrs by micro dilution assay; format: functional
[15] = Antibacterial activity against Leptospira interrogans serovar Hardjo Hardjoprajitno after 2 hrs by micro dilution assay; format: functional
[16] = system: Leptospira interrogans serovar Autumnalis; experiment: Antibacterial activity against Leptospira interrogans serovar Autumnalis N2 at 500 ug/mL after 2 hrs by micro dilution assay; format: functional; summary of the method: as §1
[17] = Antibacterial activity against Leptospira interrogans serovar Australis Ballico after 2 hrs by micro dilution assay; format: functional
[18] = Antibacterial activity against Leptospira interrogans serovar Autumnalis N2 after 2 hrs by micro dilution assay; format: functional; details: N2, 2 h
Leptospira interrogans = experiment: as §2; format: functional
THP-1 = experiment: Induction of cell death in human THP1 cells at 0.5 mM after 12 hrs by propidium iodide staining based confocal laser scanning microscopic method; details: thp-1, 12 h, 500 µM
Summary of the method: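 THP-1 cells were treated for 12 h and then stained with propidium iodide. Apoptotic and necrotic cells were counted manually and expressed as a percentage. Untreated cells and tert-butylhydroperoxide served as controls. Data are mean ± SD of triplicates.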

SMILES | Activity [1] | MIC [2] [µg/mL] | MIC [3] [µg/mL] | MIC [4] [µg/mL] | MIC [5] [µg/mL] | Activity [6] | MIC [7] [µg/mL] | MIC [8] [µg/mL] | MIC [9] [µg/mL] | Activity [10] | MIC [11] [µg/mL] | Activity [12] | MIC [13] [µg/mL] | MIC [14] [µg/mL] | MIC [15] [µg/mL] | Activity [16] | MIC [17] [µg/mL] | MIC [18] [µg/mL] | MIC (Leptospira interrogans) | Activity (THP-1)
COc1ccc(C2=C3C(=O)ON=C3CC(C)(C)O2)cc1 | inactive | 250 (≈ 915 µM) | 500 (≈ 1830 µM) | 250 (≈ 915 µM) | 250 (≈ 915 µM) | inactive | 250 (≈ 915 µM) | 250 (≈ 915 µM) | 250 (≈ 915 µM) | Active | 250 (≈ 915 µM) | inactive | 125 (≈ 457 µM) | 250 (≈ 915 µM) | 250 (≈ 915 µM) | Active | 125 (≈ 457 µM) | 250 (≈ 915 µM) | – | –
CC1(C)CC2=NOC(=O)C2=C(c2ccco2)O1 | inactive | – | – | – | – | inactive | – | – | – | inactive | – | inactive | – | – | – | inactive | – | – | – | –
CC1(C)CC2=NOC(=O)C2=C(c2ccccc2)O1 | inactive | – | – | – | – | inactive | – | – | – | inactive | – | inactive | – | – | – | inactive | – | – | – | –
CCC1=C2C(=O)ON=C2CC(C)(C)O1 | inactive | 125 (≈ 640 µM) | – | 250 (≈ 1280 µM) | 250 (≈ 1280 µM) | inactive | 250 (≈ 1280 µM) | 250 (≈ 1280 µM) | 250 (≈ 1280 µM) | Active | 250 (≈ 1280 µM) | inactive | 250 (≈ 1280 µM) | 125 (≈ 640 µM) | 250 (≈ 1280 µM) | Active | 250 (≈ 1280 µM) | 250 (≈ 1280 µM) | inactive | –
COc1cc(OC)cc(C2=C3C(=O)ON=C3CC(C)(C)O2)c1 | inactive | – | – | – | – | inactive | – | – | – | inactive | – | inactive | – | – | – | inactive | – | – | – | –
COc1cc(OC)c2c(O)c3c(cc2c1)OC(C)C(C)C3=O (stereo not given) | inactive | – | – | – | – | inactive | – | – | – | inactive | – | inactive | – | – | – | inactive | – | – | – | –
CC1(C)CC(O)=C2C(=O)c3ccccc3C=C2O1 | inactive | – | – | – | – | inactive | – | – | – | Active | – | inactive | – | – | – | Active | – | – | – | –
CC1(C)CC2=NOC(=O)C2=C(c2ccc(Cl)cc2)O1 | inactive | 250 (≈ 900 µM) | – | 250 (≈ 900 µM) | 250 (≈ 900 µM) | inactive | 250 (≈ 900 µM) | 250 (≈ 900 µM) | 250 (≈ 900 µM) | Active | 125 (≈ 450 µM) | inactive | 250 (≈ 900 µM) | 250 (≈ 900 µM) | 250 (≈ 900 µM) | Active | 125 (≈ 450 µM) | 250 (≈ 900 µM) | inactive | –
CC(C)(C)OO [TERT-BUTYL HYDROPEROXIDE] | – | – | – | – | – | – | – | – | – | – | – | – | – | – | – | – | – | – | – | Toxic
